From PubChem BioAssay
Only some compounds are listed: those with a hit (about 3.1% of all), similar ones and a draw of the others.
KCNQ1 act = human KCNQ1 channel potentiation or activation; P51787; B-score at 10 µM; CHO-K1 KCNQ1, thallium flux FluxOR fluorescence; hits give high values; 0.35% of 310,000 active;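 active means fluorescence ratio B-score, a plate-corrected score, at least three library SD, with initial intensity B-score within 5 SD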
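Schedule – 37 °C overnight plating, 90-min dark dye load, 20-min compound pretreatment · System – stable KCNQ1 CHO-K1 line · Probe or stimulus – thallium- and potassium-containing depolarizing buffer · Measured by – kinetic FluxOR fluorescence, 10 s baseline plus 110 s post-stimulus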
KCNK3 inh = human KCNK3 channel inhibition, primary screen; B-score at 10 µM; O14649; 0.84% of 340,000 active; AID 602410; CHO-KCNK3 thallium flux, FluxOR fluorescence; hits give low values;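 active means B-score under library mean minus 4 SD, starting fluorescence ratio at most library mean plus 5 SD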;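 further: more negative B-score means stronger inhibition of thallium flux through KCNK3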
KCNQ1 block = inhibitors of human KCNQ1 potassium channel; P51787; CHO-K1 KCNQ1, FluxOR thallium flux fluorescence; hits give high values; B-score at 10 µM; 1.3% of 310,000 active; AID 2642;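 active means compounds whose thallium flux B-score, printed positive for inhibition, exceeds three library SD while starting fluorescence stays within three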;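 further: channel opened by potassium depolarization with thallium stimulus after 20 min compound exposure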
hERG protect = hERG (human) protection from proarrhythmic block. CHO-hERG, FluxOR thallium flux, dofetilide IC70 present. activation (rescue from dofetilide block), less the hit threshold, % at 10 µM. 0.51% of 310,000 active;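 active means activation above the mean of controls blocked by dofetilide plus 5 SD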;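 further: thallium influx through hERG after potassium depolarization seen as dye fluorescence rise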
Target sequence (Q12809 whole entry, looked up): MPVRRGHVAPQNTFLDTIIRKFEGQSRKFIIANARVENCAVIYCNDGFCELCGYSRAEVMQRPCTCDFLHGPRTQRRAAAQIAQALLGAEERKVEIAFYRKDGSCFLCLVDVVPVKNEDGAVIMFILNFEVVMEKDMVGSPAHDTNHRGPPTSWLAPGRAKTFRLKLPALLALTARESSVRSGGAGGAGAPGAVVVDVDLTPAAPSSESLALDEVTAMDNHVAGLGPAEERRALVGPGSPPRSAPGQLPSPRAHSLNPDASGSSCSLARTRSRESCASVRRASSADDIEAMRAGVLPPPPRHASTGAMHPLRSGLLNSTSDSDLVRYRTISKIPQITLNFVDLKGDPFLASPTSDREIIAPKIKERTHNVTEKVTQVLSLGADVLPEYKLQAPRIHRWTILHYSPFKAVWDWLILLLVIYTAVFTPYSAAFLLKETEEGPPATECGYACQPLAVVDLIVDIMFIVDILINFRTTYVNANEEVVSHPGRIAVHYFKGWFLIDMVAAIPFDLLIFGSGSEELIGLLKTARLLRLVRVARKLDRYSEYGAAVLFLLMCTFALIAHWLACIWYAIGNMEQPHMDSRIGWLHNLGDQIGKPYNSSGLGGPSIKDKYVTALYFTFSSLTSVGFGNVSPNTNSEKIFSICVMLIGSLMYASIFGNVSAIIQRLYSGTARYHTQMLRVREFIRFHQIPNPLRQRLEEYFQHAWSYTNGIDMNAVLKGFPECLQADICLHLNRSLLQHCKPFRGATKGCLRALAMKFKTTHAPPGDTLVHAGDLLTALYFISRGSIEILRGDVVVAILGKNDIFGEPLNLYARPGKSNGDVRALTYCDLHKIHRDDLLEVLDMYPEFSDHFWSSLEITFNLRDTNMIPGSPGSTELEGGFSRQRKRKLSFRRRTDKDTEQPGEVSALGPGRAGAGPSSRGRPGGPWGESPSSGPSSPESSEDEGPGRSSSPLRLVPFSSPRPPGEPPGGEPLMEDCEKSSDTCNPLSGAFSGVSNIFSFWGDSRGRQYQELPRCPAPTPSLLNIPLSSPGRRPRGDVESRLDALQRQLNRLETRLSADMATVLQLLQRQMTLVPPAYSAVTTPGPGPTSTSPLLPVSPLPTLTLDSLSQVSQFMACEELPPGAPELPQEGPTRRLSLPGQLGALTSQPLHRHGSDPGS
KCNK9 inh = blocks the human KCNK9 two-pore domain potassium channel. 1.2% of 310,000 active. Q9NPC2. B-score at 10 µM. HEK293 KCNK9, FluxOR thallium flux fluorescence; hits give low values;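 active means ratio B-score over 3 SD below the library mean, with starting fluorescence within 5 SD of its mean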;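 further: negative B-score means less thallium flux so channel inhibition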
KCNQ1 inh valid = reconfirmed blocker of the human KCNQ1 potassium channel. KCNQ1 cell line, FluxOR thallium flux fluorescence. 93% of 1,600 active. shares compounds with KCNQ1 block. inhibition, % at 10 µM;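 active means primary screen active, with duplicate mean exceeding buffer control mean plus 3 SD of buffer wells, cut at about 28% in these data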;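 further: 0% = buffer control ratio and 100% = XE991 inhibitor control ratio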
CHO KCNQ1 ctr = activity in parental CHO cells lacking KCNQ1; parental CHO-K1, FluxOR thallium flux fluorescence ratio; hits give low values; zero means no signal rise above baseline; 21% of 1,600 active; shares compounds with KCNQ1 block; AID 588366; fluorescence ratio (Tl flux) at 10 µM;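 active means mean of duplicate thallium-flux fluorescence ratios in parental host cells more than 5 SD below the buffer control mean, cut at about 0.38 in these data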;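 further: ratio is peak minus minimum fluorescence divided by baseline fluorescence; actives read low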
KCNQ1 APC inh = blocks human KCNQ1 current in automated patch clamp. 20% of 490 active. shares compounds with KCNQ1 block. KCNQ1-CHO cells. calls only at 10 µM;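 active means KCNQ1 current drop exceeding 3 SD of negative control wells, seen in both duplicate runs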;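 further: steady state current during a 2 s step from -80 to +40 mV; negative values mean current inhibition and positive values mean potentiation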
KCNQ2 inh = rat KCNQ2 inhibition in KCNQ1 inhibitor specificity screen; 71% of 1,600 active; KCNQ2 cells, FluxOR thallium flux fluorescence; inhibition, % at 10 µM; shares compounds with KCNQ1 block;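 active means mean percent inhibition of the KCNQ2 thallium signal more than 5 SD above the buffer-only control wells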;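 further: KCNQ2 expressed in CHO cells; 0% = buffer control wells and 100% = XE-991 inhibitor control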
KCNQ1-KCNE1 inh = selectivity of KCNQ1 inhibitors: inhibition of human KCNQ1/KCNE1 channel; shares compounds with KCNQ1 block; KCNQ1/KCNE1 cells, FluxOR thallium flux fluorescence; inhibition, % at 10 µM; 77% of 1,600 active;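 active means mean percent inhibition of duplicate wells above the buffer-only control mean plus 3 SD of those controls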;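 further: 0% = buffer only wells and 100% = XE-991 inhibitor control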
* = called active by the depositor.

How did COc1ccc(NC(=O)c2sc3ncnc(N4CCN(c5ccccn5)CC4)c3c2C)cc1Cl do in these assays?
KCNQ1 act: inactive; KCNK3 inh: inactive; KCNQ1 block: 8*; hERG protect: -19; KCNK9 inh: inactive; KCNQ1 inh valid: 80*; CHO KCNQ1 ctr: 0.4; KCNQ2 inh: 97%*; KCNQ1-KCNE1 inh: 108%*

What do the screens show for `O=C(NN=Cc1c(O)ccc2ccccc12)c1ccc2c(c1)OCO2`?
KCNK3 inh: inactive

How did Cc1ccc(NC(=O)/C(=C/c2cccc([N+](=O)[O-])c2)NC(=O)C2CCCCC2)c(C)c1 do in these assays?
KCNQ1 act: inactive; KCNK3 inh: inactive; KCNQ1 block: inactive; hERG protect: -9; KCNK9 inh: inactive

How did COc1cccc(-c2cc3nc(-c4ccccc4)cc(N4CCCC(O)C4)n3n2)c1 (configuration not stated) do in these assays?
KCNQ1 act: inactive; KCNK3 inh: inactive; KCNQ1 block: 9*; hERG protect: -20; KCNK9 inh: inactive; KCNQ1 inh valid: 85*; CHO KCNQ1 ctr: 0.44; KCNQ2 inh: 134%*; KCNQ1-KCNE1 inh: 182%*

What do the screens show for `CCc1[nH]nc2c1C1(CCN(C(=O)OCc3ccccc3)CC1)C(C#N)=C(N)O2`?
KCNQ1 act: inactive; KCNK3 inh: inactive; KCNQ1 block: inactive; hERG protect: -8; KCNK9 inh: inactive

Results for CCCn1nc(NC(=O)c2cccs2)c2cc3cccc(C)c3nc21 ?
KCNQ1 act: inactive; KCNK3 inh: inactive; KCNQ1 block: 7*; hERG protect: -10; KCNK9 inh: inactive; KCNQ1 inh valid: 158*; CHO KCNQ1 ctr: 0.32*; KCNQ2 inh: inactive; KCNQ1-KCNE1 inh: active

Results for CC(=O)c1ccc(Nc2nc(NCCO)nc(OC(C(F)(F)F)C(F)(F)F)n2)cc1 ?
KCNQ1 act: inactive; KCNK3 inh: inactive; KCNQ1 block: 8*; hERG protect: -26; KCNK9 inh: inactive; KCNQ1 inh valid: 85*; CHO KCNQ1 ctr: 0.49; KCNQ2 inh: inactive; KCNQ1-KCNE1 inh: 114%*

Results for Cc1ccc2ncc(S(=O)(=O)c3ccccc3)c(N3CCCCC3C)c2c1 (configuration not stated) ?
KCNQ1 act: inactive; KCNK3 inh: inactive; KCNQ1 block: 7*; hERG protect: -21; KCNK9 inh: inactive; KCNQ1 inh valid: 126*; CHO KCNQ1 ctr: 0.32*; KCNQ2 inh: 131%*; KCNQ1-KCNE1 inh: active

Results for COC(=O)C(C(=O)OC)[C@@H]1C=C[C@H](C[N+](=O)[O-])N(C(C)=O)C1 ?
KCNK3 inh: inactive

What do the screens show for `Oc1cc2ccccc2cc1-c1n[nH]c(=S)o1`?
KCNQ1 act: inactive; KCNK3 inh: inactive; KCNQ1 block: 7*; hERG protect: -10; KCNK9 inh: inactive; KCNQ1 inh valid: 0; CHO KCNQ1 ctr: 0.63; KCNQ2 inh: inactive; KCNQ1-KCNE1 inh: inactive

Results for c1ccc(-c2nc(N3CCOCC3)sc2-c2ccccc2)cc1 ?
KCNQ1 act: inactive; KCNK3 inh: inactive; KCNQ1 block: 8*; hERG protect: -7; KCNK9 inh: inactive; KCNQ1 inh valid: 99*; CHO KCNQ1 ctr: 0.41; KCNQ1 APC inh: inactive; KCNQ2 inh: 100%*; KCNQ1-KCNE1 inh: 162%*

How did O=C(Cn1c(=O)n(Cc2ccco2)c(=O)c2c3c(sc21)CCCCC3)c1ccccc1 do in these assays?
KCNQ1 act: inactive; KCNK3 inh: inactive; KCNQ1 block: inactive; hERG protect: -5; KCNK9 inh: inactive

How did O=C(CN(c1ccc(Cl)c(Cl)c1)S(=O)(=O)c1ccccc1)N1CCc2ccccc2C1 do in these assays?
KCNQ1 act: inactive; KCNK3 inh: inactive; KCNQ1 block: 6*; hERG protect: -6; KCNK9 inh: inactive; KCNQ1 inh valid: 56*; CHO KCNQ1 ctr: 0.34*; KCNQ2 inh: 119%*; KCNQ1-KCNE1 inh: 96%*

How did CC(C)Oc1ccc(CNC(=S)Nc2ccccc2)cc1Cl do in these assays?
KCNQ1 act: inactive; KCNK3 inh: inactive; KCNQ1 block: 7*; hERG protect: -7; KCNK9 inh: inactive; KCNQ1 inh valid: 50*; CHO KCNQ1 ctr: 0.55; KCNQ2 inh: 59%*; KCNQ1-KCNE1 inh: 75%*

How did Cc1nc(-c2ccc(S(=O)(=O)N3CCN(c4cccc(C)c4C)CC3)cc2)co1 do in these assays?
KCNQ1 act: inactive; KCNK3 inh: inactive; KCNQ1 block: 6*; hERG protect: -8; KCNK9 inh: inactive; KCNQ1 inh valid: 74*; CHO KCNQ1 ctr: 0.5; KCNQ2 inh: 104%*; KCNQ1-KCNE1 inh: 112%*

Results for COc1ccc(-c2csc(NC(=O)CSc3nc(SC)ns3)n2)cc1 ?
KCNQ1 act: inactive; KCNK3 inh: inactive; KCNQ1 block: 9*; hERG protect: -19; KCNK9 inh: inactive; KCNQ1 inh valid: 114*; CHO KCNQ1 ctr: 0.43; KCNQ1 APC inh: inactive; KCNQ2 inh: 66%*; KCNQ1-KCNE1 inh: 116%*

Results for COc1ccc(NC(=O)[C@@H](NC(=O)c2ccccc2F)C(C)C)cc1S(=O)(=O)N1CCOCC1 ?
KCNQ1 act: inactive; KCNK3 inh: inactive; KCNQ1 block: inactive; hERG protect: -6; KCNK9 inh: inactive

Results for COc1ccccc1N1CCN(/N=C/c2cc([N+](=O)[O-])ccc2Cl)CC1 ?
KCNQ1 act: inactive; KCNK3 inh: inactive; KCNQ1 block: inactive; hERG protect: -14; KCNK9 inh: inactive

Results for Cc1ccc(CNC(=O)CCSCc2ccccc2C)cc1 ?
KCNQ1 act: inactive; KCNK3 inh: inactive; KCNQ1 block: inactive; hERG protect: -1; KCNK9 inh: inactive

Results for Cc1c(NS(=O)(=O)c2cc(C(=O)N(C)Cc3ccccc3)ccc2Cl)c(=O)n(-c2ccccc2)n1C ?
KCNK3 inh: inactive
